According to paper PMC9899605 (Cancer Science, 2022):
Where two headings read alike, the source gives them in different places.

Experiments:
NCI-N87 = experiment: Growth inhibition assay, NCI-N87; format: cell-based; conditions: Homo sapiens, NCI-N87, 72 h, read-out: GI50 (nmol/L), mean ± SD
Summary of the method: (§1)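 Cell lines were STR-authenticated; MCF10A lines stably express mutant HER2. Test compounds were dissolved in DMSO and added to the cells. Growth was assessed 3 days after treatment, and GI50 was derived as the mean of three independent experiments.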

NCI-H1975 = experiment: Growth inhibition assay, NCI-H1975; format: cell-based; conditions: Homo sapiens, NCI-H1975, 72 h, read-out: GI50 (nmol/L), mean ± SD
[1] = system: NCI-H1975 EGFR D770_N771insSVD; experiment: Growth inhibition assay, NCI-H1975 EGFR D770_N771insSVD; format: cell-based; conditions: Homo sapiens, NCI-H1975, 72 h, read-out: GI50 (nmol/L), mean ± SD
HCC827 = experiment: Growth inhibition assay, HCC827; format: cell-based; conditions: Homo sapiens, HCC827, 72 h, read-out: GI50 (nmol/L), mean ± SD
[2] = system: HER2/HER3 signaling in SK-BR-3 cell line; experiment: Western blot of HER2 signaling pathway in SK-BR-3 cells; format: cell-based
NCI-H460 = experiment: Growth inhibition assay, NCI-H460; format: cell-based; conditions: Homo sapiens, NCI-H460, 72 h, read-out: GI50 (nmol/L), mean ± SD
NIH/3T3_EGFR vIII = experiment: Growth inhibition assay, NIH/3T3_EGFR vIII; format: cell-based; conditions: 72 h, read-out: GI50 (nmol/L), mean ± SD
NCI-H1781 = experiment: Growth inhibition assay, NCI-H1781; format: cell-based; conditions: Homo sapiens, NCI-H1781, 72 h, read-out: GI50 (nmol/L), mean ± SD
Summary of the method: as §1

MCF10A_HER2/insYVMA = experiment: Growth inhibition assay, MCF10A_HER2/insYVMA; format: cell-based; conditions: Homo sapiens, 72 h, read-out: GI50 (nmol/L), mean ± SD
Summary of the method: as §1

A-431 = experiment: Growth inhibition assay, A-431; format: cell-based; conditions: Homo sapiens, A-431, 72 h, read-out: GI50 (nmol/L), mean ± SD
Summary of the method: as §1

BT-474 = experiment: Growth inhibition assay, BT-474; format: cell-based; conditions: Homo sapiens, BT-474, 72 h, read-out: GI50 (nmol/L), mean ± SD
Summary of the method: as §1

[3] = in rodents, cited from earlier work
HER2/L755S = HER2/L755S (Homo sapiens, UniProt P04626, L755S); experiment: In-Cell Western phospho-HER2, MCF10A_HER2/L755S; format: cell-based
Summary of the method: (§2)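 MCF10A cells stably expressing WT or mutant HER2 were seeded at 1.0 × 10⁴ cells/well in 96-well plates. They were exposed to test compound for 4 h. HER2-Tyr1196 phosphorylation was quantified by In-Cell Western, and IC50 was calculated.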

panel of 257 kinases = experiment: Kinase selectivity panel; format: biochemical; conditions: poziotinib at 300 nmol/L (100-fold IC50 of WT HER2); of 257 kinases tested
Summary of the method: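 Test compound was screened at a single concentration against a 257-kinase panel. Peptide phosphorylation was quantified by mobility shift or IMAP assay, and percent inhibition was calculated. IC50s for off-target kinases were measured as singlets in duplicate mode.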

WT HER2 = WT HER2 (Homo sapiens, UniProt P04626); experiment: In-Cell Western phospho-HER2, MCF10A_HER2; format: cell-based
Summary of the method: as §2

HER2/S310F = HER2/S310F (Homo sapiens, UniProt P04626, S310F); experiment: In-Cell Western phospho-HER2, MCF10A_HER2/S310F; format: cell-based
Summary of the method: as §2

HER2/V777L = HER2/V777L (Homo sapiens, UniProt P04626, V777L); experiment: In-Cell Western phospho-HER2, MCF10A_HER2/V777L; format: cell-based
Summary of the method: as §2

[4] = system: NCI-N87-luc intracranial xenograft; experiment: Intracranial xenograft model, NCI-N87-luc; format: in vivo, BALB/cAJcl-nu/nu mice; conditions: poziotinib once daily
HER2/V842I = HER2/V842I (Homo sapiens, UniProt P04626, V842I); experiment: In-Cell Western phospho-HER2, MCF10A_HER2/V842I; format: cell-based
Summary of the method: as §2

HER2/insYVMA = HER2/insYVMA (Homo sapiens, UniProt P04626, INS775YVMA); experiment: In-Cell Western phospho-HER2, MCF10A_HER2/insYVMA; format: cell-based
Summary of the method: as §2

| Compound | GI50 (NCI-N87) [nmol/L] | GI50 (NCI-H1975) [nmol/L] | GI50 [1] [nmol/L] | GI50 (HCC827) [nmol/L] | GI50 (NCI-H460) [nmol/L] | GI50 (NIH/3T3_EGFR vIII) [nmol/L] | GI50 (NCI-H1781) [nmol/L] | GI50 (MCF10A_HER2/insYVMA) [nmol/L] | GI50 (A-431) [nmol/L] | GI50 (BT-474) [nmol/L] | other results |
| --- | --- | --- | --- | --- | --- | --- | --- | --- | --- | --- | --- |
| CS(=O)(=O)CCNCc1ccc(-c2ccc3ncnc(Nc4ccc(OCc5cccc(F)c5)c(Cl)c4)c3c2)o1 [Lapatinib] | 16.7 ± 10 | > 1000 | > 1000 | 679 ± 211 | > 1000 | > 1000 | 576 ± 282 | > 1000 | 424 ± 29 | – | phosphorylation of HER2, HER3, and their downstream proteins [2]: inhibited; phosphorylation of HER3 and its downstream targets, AKT and ERK, at 48 h [2]: increased |
| CCOc1cc2ncc(C#N)c(Nc3ccc(OCc4ccccn4)c(Cl)c3)c2cc1NC(=O)/C=C/CN(C)C [Neratinib, neratinib] | 0.946 ± 0.771 | 236 ± 147 | 130 ± 60 | 292 ± 187 | 860 ± 67 | 114 ± 72 | 15.4 ± 5.9 | 84.3 ± 9 | 35.8 ± 9.7 | 1.03 ± 0.69 | – |
| C[C@H]1Oc2cc(cnc2N)-c2c(nn(C)c2C#N)CN(C)C(=O)c2ccc(F)cc21 [lorlatinib] | – | – | – | – | – | – | – | – | – | – | Kp,uu,brain [3]: 0.21 |
| C=CC(=O)N1CCC(Oc2cc3c(Nc4ccc(Cl)c(Cl)c4F)ncnc3cc2OC)CC1 [Poziotinib, poziotinib] | 0.345 ± 0.159 | 14.2 ± 7.5 | 3.87 ± 2.04 | 2.17 ± 0.75 | > 1000 | 12.7 ± 15.1 | 2.47 ± 1.35 | 8.27 ± 0.93 | 0.695 ± 0.174 | 0.508 ± 0.267 | IC50 (HER2/L755S): 3.52 ± 0.18 nM; Kp,uu,brain ([3]; no reference given): 0.06; number of kinases inhibited at >50% of enzymatic activity (panel of 257 kinases): 41; IC50 (WT HER2): 1.06 ± 0.13 nM; IC50 (HER2/S310F): 0.932 ± 0.038 nM; IC50 (HER2/V777L): 0.819 ± 0.121 nM; antitumor effect (total flux) [4]: failed to show tumor regression; IC50 (HER2/V842I): 1.84 ± 0.24 nM; IC50 (HER2/insYVMA): 0.956 ± 0.132 nM |
